Results as given in ChEMBL document CHEMBL4325904 (Eur J Med Chem, 2019).
Activity calls are given as the source filed them. No cut-off for these calls is given here.

Columns and labels:
[1] = Drug uptake in human A549 cells cytoplasm at 1 uM after 2 hrs by naphthalimide dye-based inverted light fluorescence confocal microscopic analysis; format: ADME, subcellular; settings: a549, 2 h
Procedure, shortened: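 A549 cells incubated 2 hours with compound at 1 µM; intracellular distribution imaged by confocal microscopy with 405 nm laser excitation, emission collected at 460–560 nm.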

Histone deacetylase 2 = Histone deacetylase 2 (Homo sapiens, UniProt Q92769); assay: Inhibition of recombinant full length C-terminal GST-tagged human HDAC2 (1 to 488 residues) expressed in insect cells using RHK-K(Ac)-AMC as substrate by fluorimetric assay
Histone deacetylase 2, sequence (Q92769 whole entry, the tested form may be a part): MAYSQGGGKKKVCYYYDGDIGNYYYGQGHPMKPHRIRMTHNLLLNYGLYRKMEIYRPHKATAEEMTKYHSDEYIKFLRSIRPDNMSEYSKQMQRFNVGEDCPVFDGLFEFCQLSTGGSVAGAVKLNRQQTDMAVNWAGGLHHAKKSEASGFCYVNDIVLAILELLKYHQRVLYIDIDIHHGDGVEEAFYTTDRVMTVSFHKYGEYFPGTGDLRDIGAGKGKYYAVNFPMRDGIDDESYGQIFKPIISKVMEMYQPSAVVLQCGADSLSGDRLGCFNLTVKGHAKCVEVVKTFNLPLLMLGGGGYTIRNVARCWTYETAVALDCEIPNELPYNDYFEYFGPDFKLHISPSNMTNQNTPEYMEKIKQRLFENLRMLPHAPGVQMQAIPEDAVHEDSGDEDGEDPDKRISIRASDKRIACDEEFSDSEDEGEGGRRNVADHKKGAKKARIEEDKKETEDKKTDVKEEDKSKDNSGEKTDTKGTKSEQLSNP

Homo sapiens = organism: Homo sapiens; assay: Selectivity ratio of IC50 for human HDAC9 to IC50 for recombinant N-terminal GST-tagged human HDAC6 (1 to 1215 residues)
A549 = assay: Induction of morphological changes in human A549 cells assessed as increase in protrusions of the membrane at 10 uM after 20 mins by naphthalimide/Lysotracker Deep Red dye-based inverted light fluorescence confocal microscopic analysis; format: functional, cell-based
Procedure, shortened: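 A549 cells exposed to compound at 10 µM for 20 minutes, then imaged by confocal microscopy (λex 405 nm, λem 460–560 nm); membrane protrusions (blebbing) recorded.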

Histone deacetylase 4 = Histone deacetylase 4 (Homo sapiens, UniProt P56524); assay: Inhibition of recombinant N-terminal GST-tagged /C-terminal His-tagged human HDAC4 (627 to 1084 residues) expressed in Baculovirus infected insect cells using Boc-Lys(trifluoroacetyl)-AMC as substrate by fluorimetric assay
Histone deacetylase 4, sequence (P56524 whole entry, the tested form may be a part): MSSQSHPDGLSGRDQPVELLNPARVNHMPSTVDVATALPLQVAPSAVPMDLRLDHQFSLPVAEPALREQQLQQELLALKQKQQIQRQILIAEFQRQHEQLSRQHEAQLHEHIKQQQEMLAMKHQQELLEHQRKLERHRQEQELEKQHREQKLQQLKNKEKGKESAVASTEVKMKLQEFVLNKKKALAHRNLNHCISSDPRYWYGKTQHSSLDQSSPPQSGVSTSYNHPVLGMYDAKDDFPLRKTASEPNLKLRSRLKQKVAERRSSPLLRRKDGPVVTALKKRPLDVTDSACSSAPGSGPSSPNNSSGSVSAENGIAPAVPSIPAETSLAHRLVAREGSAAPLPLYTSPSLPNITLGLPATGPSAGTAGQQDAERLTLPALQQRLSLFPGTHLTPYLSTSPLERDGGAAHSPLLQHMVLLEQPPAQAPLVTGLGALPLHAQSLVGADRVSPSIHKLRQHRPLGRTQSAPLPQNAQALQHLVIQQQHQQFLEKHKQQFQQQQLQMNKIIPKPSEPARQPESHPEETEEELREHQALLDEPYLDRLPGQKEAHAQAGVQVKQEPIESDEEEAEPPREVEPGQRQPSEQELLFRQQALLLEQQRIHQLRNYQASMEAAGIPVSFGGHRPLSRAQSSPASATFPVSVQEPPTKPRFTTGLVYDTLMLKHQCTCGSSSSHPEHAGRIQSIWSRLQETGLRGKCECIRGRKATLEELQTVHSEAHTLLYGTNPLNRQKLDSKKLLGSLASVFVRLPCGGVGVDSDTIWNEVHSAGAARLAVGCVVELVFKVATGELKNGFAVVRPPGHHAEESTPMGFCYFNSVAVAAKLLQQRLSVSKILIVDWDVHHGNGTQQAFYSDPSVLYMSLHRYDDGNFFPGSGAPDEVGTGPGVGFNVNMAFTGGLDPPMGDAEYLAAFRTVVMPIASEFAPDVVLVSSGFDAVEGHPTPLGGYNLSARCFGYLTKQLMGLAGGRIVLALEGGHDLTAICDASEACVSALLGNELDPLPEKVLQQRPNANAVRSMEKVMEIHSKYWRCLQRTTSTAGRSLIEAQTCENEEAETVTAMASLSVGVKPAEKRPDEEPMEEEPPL

Histone deacetylase 7 = target: T1, Histone deacetylase 7 (Homo sapiens, UniProt Q8WUI4); assay: Inhibition of recombinant N-terminal GST-tagged human HDAC7 (518 to 991 residues) expressed in Baculovirus infected insect cells using Boc-K(Ac)-AMC as substrate by fluorimetric assay
T1 sequence (Q8WUI4 whole entry): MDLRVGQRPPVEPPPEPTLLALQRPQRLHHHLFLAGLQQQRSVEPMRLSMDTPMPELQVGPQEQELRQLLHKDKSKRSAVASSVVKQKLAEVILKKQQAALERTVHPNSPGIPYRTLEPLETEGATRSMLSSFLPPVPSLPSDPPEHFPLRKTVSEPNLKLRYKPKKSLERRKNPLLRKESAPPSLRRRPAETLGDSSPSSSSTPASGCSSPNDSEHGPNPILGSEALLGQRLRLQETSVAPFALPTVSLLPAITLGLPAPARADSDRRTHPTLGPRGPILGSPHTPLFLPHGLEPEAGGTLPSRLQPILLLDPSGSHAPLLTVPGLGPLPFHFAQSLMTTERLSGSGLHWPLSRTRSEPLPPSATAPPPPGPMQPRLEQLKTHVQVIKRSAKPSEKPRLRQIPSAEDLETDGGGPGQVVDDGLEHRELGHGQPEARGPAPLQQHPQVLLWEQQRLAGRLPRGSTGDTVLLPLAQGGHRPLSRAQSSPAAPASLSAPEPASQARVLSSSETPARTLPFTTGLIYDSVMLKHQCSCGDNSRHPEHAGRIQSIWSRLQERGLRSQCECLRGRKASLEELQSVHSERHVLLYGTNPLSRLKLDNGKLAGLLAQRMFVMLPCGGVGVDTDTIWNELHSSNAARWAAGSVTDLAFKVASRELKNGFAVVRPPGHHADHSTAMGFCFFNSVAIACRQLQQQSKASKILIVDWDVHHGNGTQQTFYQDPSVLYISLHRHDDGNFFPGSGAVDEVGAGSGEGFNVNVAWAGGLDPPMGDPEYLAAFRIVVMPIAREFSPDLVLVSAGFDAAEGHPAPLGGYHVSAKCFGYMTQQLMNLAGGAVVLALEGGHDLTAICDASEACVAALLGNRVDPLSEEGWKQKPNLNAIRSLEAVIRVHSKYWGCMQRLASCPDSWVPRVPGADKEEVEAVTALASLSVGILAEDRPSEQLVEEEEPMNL

Kasumi 1 = assay: Potency index, ratio of scriptaid IC50 to test compound IC50 for human Kasumi-1 cells; format: functional

SMILES	Drug uptake [1]	IC50 (Histone deacetylase 2) [µM]	Ratio IC50 (Homo sapiens)	Activity (A549)	IC50 (Histone deacetylase 4) [µM]	IC50 (Histone deacetylase 7) [µM]	Ratio IC50 (Kasumi 1)
O=C(CCCCCN1C(=O)c2cccc3c(NCc4ccccc4)ccc(c23)C1=O)NO	Active	0.85	> 2000	Active	5.5	3.2	
CCCNc1ccc2c3c(cccc13)C(=O)N(CCCCCC(=O)NO)C2=O	Active	0.42	> 2000		> 10	9.4	5
